Laboratory results published in ChEMBL document CHEMBL1123503, “Synthesis and biological activity of 3-amino-5-(3,5-diamino-6-chloropyrazin-2-yl)-1,2,4-oxadiazole: an amiloride prodrug” (1986).

Test system: Rattus norvegicus
Assay: Compound was evaluated for diuretic activity determined by the ability to induce electrolytic excretion (K+) at a time period of 0-24 hr for dose 3 mg/kg
Format: functional, Urine
Procedure, shortened: (§1)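 Female Sprague-Dawley rats weighing 160-170 g were dosed orally at 3, 9, 27 or 81 mg/kg, housed three per cage, with three cages per dose. Urinary Na+, K+ and Cl- (mequiv × 100) and urine volume (mL) were measured over 0-5 h and 0-24 h after dosing. A placebo group was run alongside.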

| Structure (SMILES) | Diuretic effect |
| --- | --- |
| CN(C)c1nc(N)c(-c2nc(N)no2)nc1Cl | 97 |

Test system: Rattus norvegicus
Assay: Compound was evaluated for diuretic activity determined by the ability to induce electrolytic excretion (K+) at a time period of 0-24 hr for dose 81 mg/kg
Format: functional, Urine
Design: unit: mequiv × 100
Procedure, shortened: as §1

| Structure (SMILES) | Diuretic effect |
| --- | --- |
| CN(C)c1nc(N)c(-c2nc(N)no2)nc1Cl | 53 |

Test system: Rattus norvegicus
Assay: Compound was evaluated for diuretic activity determined by the ability to induce electrolytic excretion (K+) at a time period of 0-24 hr for dose 9 mg/kg
Format: functional, Urine
Procedure, shortened: as §1

| Structure (SMILES) | Diuretic effect |
| --- | --- |
| CN(C)c1nc(N)c(-c2nc(N)no2)nc1Cl | 83 |

Test system: Rattus norvegicus
Assay: Compound was evaluated for diuretic activity determined by the ability to induce electrolytic excretion (K+) at a time period of 0-5 hr for dose 27 mg/kg
Format: functional, Urine
Procedure, shortened: as §1

| Structure (SMILES) | Diuretic effect |
| --- | --- |
| CN(C)c1nc(N)c(-c2nc(N)no2)nc1Cl | 1 |

Test system: Rattus norvegicus
Assay: Compound was evaluated for diuretic activity determined by the ability to induce electrolytic excretion (K+) at a time period of 0-5 hr for dose 3 mg/kg
Format: functional, Urine
Procedure, shortened: as §1

| Structure (SMILES) | Diuretic effect |
| --- | --- |
| CN(C)c1nc(N)c(-c2nc(N)no2)nc1Cl | 2 |

Test system: Rattus norvegicus
Assay: Compound was evaluated for diuretic activity determined by the ability to induce electrolytic excretion (K+) at a time period of 0-5 hr for dose 81 mg/kg
Format: functional, Urine
Procedure, shortened: as §1

| Structure (SMILES) | Diuretic effect |
| --- | --- |
| CN(C)c1nc(N)c(-c2nc(N)no2)nc1Cl | 1 |

Test system: Rattus norvegicus
Assay: Compound was evaluated for diuretic activity determined by the ability to induce electrolytic excretion (K+) at a time period of 0-5 hr for dose 9 mg/kg
Format: functional, Urine
Procedure, shortened: as §1

| Structure (SMILES) | Diuretic effect |
| --- | --- |
| CN(C)c1nc(N)c(-c2nc(N)no2)nc1Cl | 2 |

Test system: Rattus norvegicus
Assay: Compound was evaluated for diuretic activity determined by the ability to induce electrolytic excretion (Na+) at a time period of 0-24 hr for dose 27 mg/kg
Format: functional, Urine
Procedure, shortened: as §1

| Structure (SMILES) | Diuretic effect |
| --- | --- |
| CN(C)c1nc(N)c(-c2nc(N)no2)nc1Cl | 341 |

Test system: Rattus norvegicus
Assay: Compound was evaluated for diuretic activity determined by the ability to induce electrolytic excretion (Na+) at a time period of 0-24 hr for dose 3 mg/kg
Format: functional, Urine
Procedure, shortened: as §1

| Structure (SMILES) | Diuretic effect |
| --- | --- |
| CN(C)c1nc(N)c(-c2nc(N)no2)nc1Cl | 202 |

Test system: Rattus norvegicus
Assay: Compound was evaluated for diuretic activity determined by the ability to induce electrolytic excretion (Na+) at a time period of 0-24 hr for dose 81 mg/kg
Format: functional, Urine
Procedure, shortened: as §1

| Structure (SMILES) | Diuretic effect |
| --- | --- |
| CN(C)c1nc(N)c(-c2nc(N)no2)nc1Cl | 352 |

Test system: Rattus norvegicus
Assay: Compound was evaluated for diuretic activity determined by the ability to induce electrolytic excretion (Na+) at a time period of 0-24 hr for dose 9 mg/kg
Format: functional, Urine
Procedure, shortened: as §1

| Structure (SMILES) | Diuretic effect |
| --- | --- |
| CN(C)c1nc(N)c(-c2nc(N)no2)nc1Cl | 258 |

Test system: Rattus norvegicus
Assay: Compound was evaluated for diuretic activity determined by the ability to induce electrolytic excretion (Na+) at a time period of 0-5 hr for dose 27 mg/kg
Format: functional, Urine
Procedure, shortened: as §1

| Structure (SMILES) | Diuretic effect |
| --- | --- |
| CN(C)c1nc(N)c(-c2nc(N)no2)nc1Cl | 107 |

Test system: Rattus norvegicus
Assay: Compound was evaluated for diuretic activity determined by the ability to induce electrolytic excretion (Na+) at a time period of 0-5 hr for dose 3 mg/kg
Format: functional, Urine
Procedure, shortened: as §1

| Structure (SMILES) | Diuretic effect |
| --- | --- |
| CN(C)c1nc(N)c(-c2nc(N)no2)nc1Cl | 64 |

Test system: Rattus norvegicus
Assay: Compound was evaluated for diuretic activity determined by the ability to induce electrolytic excretion (Na+) at a time period of 0-5 hr for dose 81 mg/kg
Format: functional, Urine
Procedure, shortened: as §1

| Structure (SMILES) | Diuretic effect |
| --- | --- |
| CN(C)c1nc(N)c(-c2nc(N)no2)nc1Cl | 108 |

Test system: Rattus norvegicus
Assay: Compound was evaluated for diuretic activity determined by the ability to induce electrolytic excretion (Na+) at a time period of 0-5 hr for dose 9 mg/kg
Format: functional, Urine
Procedure, shortened: as §1

| Structure (SMILES) | Diuretic effect |
| --- | --- |
| CN(C)c1nc(N)c(-c2nc(N)no2)nc1Cl | 88 |

Test system: Rattus norvegicus
Assay: Urine volumes was determined at time period of 0-5 hours for dose 27 mg/kg
Format: functional
Procedure, shortened: (§2)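 Female Sprague-Dawley rats (160-170 g) were dosed orally at 3-81 mg/kg, with a placebo group. Housing was three rats per cage and three cages per dose. Urinary Na+, K+ and Cl- (mequiv × 100) and urine volume were measured over 0-5 h and 0-24 h.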

| Structure (SMILES) | Diuretic effect |
| --- | --- |
| CN(C)c1nc(N)c(-c2nc(N)no2)nc1Cl | 0.6 |

Test system: Rattus norvegicus
Assay: Urine volumes was determined at time period of 0-5 hours for dose 9 mg/kg
Format: functional
Procedure, shortened: as §2

| Structure (SMILES) | Diuretic effect |
| --- | --- |
| CN(C)c1nc(N)c(-c2nc(N)no2)nc1Cl | 7.2 |

Test system: Rattus norvegicus
Assay: Compound was evaluated for diuretic activity determined by the ability to induce electrolytic excretion (Cl-) at a time period of 0-24 hr for dose 27 mg/kg
Format: functional, Urine
Procedure, shortened: as §1

| Structure (SMILES) | Diuretic effect |
| --- | --- |
| CN(C)c1nc(N)c(-c2nc(N)no2)nc1Cl | 270 |

Test system: Rattus norvegicus
Assay: Compound was evaluated for diuretic activity determined by the ability to induce electrolytic excretion (Cl-) at a time period of 0-24 hr for dose 3 mg/kg
Format: functional, Urine
Procedure, shortened: as §1

| Structure (SMILES) | Diuretic effect |
| --- | --- |
| CN(C)c1nc(N)c(-c2nc(N)no2)nc1Cl | 170 |

Test system: Rattus norvegicus
Assay: Compound was evaluated for diuretic activity determined by the ability to induce electrolytic excretion (Cl-) at a time period of 0-24 hr for dose 81 mg/kg
Format: functional, Urine
Procedure, shortened: as §1

| Structure (SMILES) | Diuretic effect |
| --- | --- |
| CN(C)c1nc(N)c(-c2nc(N)no2)nc1Cl | 267 |

Test system: Rattus norvegicus
Assay: Compound was evaluated for diuretic activity determined by the ability to induce electrolytic excretion (Cl-) at a time period of 0-24 hr for dose 9 mg/kg
Format: functional, Urine
Procedure, shortened: as §1

| Structure (SMILES) | Diuretic effect |
| --- | --- |
| CN(C)c1nc(N)c(-c2nc(N)no2)nc1Cl | 200 |

Test system: Rattus norvegicus
Assay: Compound was evaluated for diuretic activity determined by the ability to induce electrolytic excretion (Cl-) at a time period of 0-5 hr for dose 3 mg/kg
Format: functional, Urine
Procedure, shortened: as §1

| Structure (SMILES) | Diuretic effect |
| --- | --- |
| CN(C)c1nc(N)c(-c2nc(N)no2)nc1Cl | 40 |

Test system: Rattus norvegicus
Assay: Compound was evaluated for diuretic activity determined by the ability to induce electrolytic excretion (Cl-) at a time period of 0-5 hr for dose 81 mg/kg
Format: functional, Urine
Procedure, shortened: as §1

| Structure (SMILES) | Diuretic effect |
| --- | --- |
| CN(C)c1nc(N)c(-c2nc(N)no2)nc1Cl | 57 |

Test system: Rattus norvegicus
Assay: Compound was evaluated for diuretic activity determined by the ability to induce electrolytic excretion (Cl-) at a time period of 0-5 hr for dose 9 mg/kg
Format: functional, Urine
Procedure, shortened: as §1

| Structure (SMILES) | Diuretic effect |
| --- | --- |
| CN(C)c1nc(N)c(-c2nc(N)no2)nc1Cl | 48 |

Test system: Rattus norvegicus
Assay: Compound was evaluated for diuretic activity determined by the ability to induce electrolytic excretion (K+) at a time period of 0-24 hr for dose 27 mg/kg
Format: functional, Urine
Procedure, shortened: as §1

| Structure (SMILES) | Diuretic effect |
| --- | --- |
| CN(C)c1nc(N)c(-c2nc(N)no2)nc1Cl | 82 |

Test system: Rattus norvegicus
Assay: Urine volumes was determined in Sprague-Dawley rats was determined at time period of 0-5 hours at 9 mg/kg
Format: functional
Procedure, shortened: as §1

| Structure (SMILES) | Urine volume |
| --- | --- |
| CN(C)c1nc(N)c(-c2nc(N)no2)nc1Cl | 32 mL |

Test system: Rattus norvegicus
Assay: Urine volumes in Sprague-Dawley rats was determined at time period of 0-5 hours at 3 mg/kg
Format: functional
Procedure, shortened: as §1

| Structure (SMILES) | Urine volume |
| --- | --- |
| CN(C)c1nc(N)c(-c2nc(N)no2)nc1Cl | 28 mL |

Test system: Rattus norvegicus
Assay: Urine volumes in Sprague-Dawley rats was determined at time period of 0-5 hours at 81 mg/kg
Format: functional
Procedure, shortened: as §1

| Structure (SMILES) | Urine volume |
| --- | --- |
| CN(C)c1nc(N)c(-c2nc(N)no2)nc1Cl | 30 mL |

Test system: Rattus norvegicus
Assay: Urine volumes in Sprague-Dawley rats was determined at time period of 0-5 hours at 27 mg/kg
Format: functional
Procedure, shortened: as §1

| Structure (SMILES) | Urine volume |
| --- | --- |
| CN(C)c1nc(N)c(-c2nc(N)no2)nc1Cl | 31 mL |

Test system: Rattus norvegicus
Assay: Compound was evaluated for diuretic activity determined by the ability to induce electrolytic excretion (Cl-) at a time period of 0-5 hr for dose 27 mg/kg
Format: functional, Urine
Procedure, shortened: as §1

| Structure (SMILES) | Diuretic effect |
| --- | --- |
| CN(C)c1nc(N)c(-c2nc(N)no2)nc1Cl | 63 |

Test system: Canis familiaris
Assay: Diuretic activity in mongrel dog was determined by the ability to induce electrolytic excretion (K+) at a time period of 0-5 hr after administration of 5 mg/kg dose.

| Structure (SMILES) | Diuretic effect |
| --- | --- |
| CN(C)c1nc(N)c(-c2nc(N)no2)nc1Cl | 0.6 |

Test system: Canis familiaris
Assay: Diuretic activity in mongrel dog was determined by the ability to induce electrolytic excretion (Na+) at a time period of 0-5 hr after administration of 5 mg/kg dose.

| Structure (SMILES) | Diuretic effect |
| --- | --- |
| CN(C)c1nc(N)c(-c2nc(N)no2)nc1Cl | 7.2 |

Test system: Canis familiaris
Assay: Diuretic activity in mongrel dog was determined by the ability of compound to induce electrolytic excretion (CL-) at a time period of 0-5 hr after administration of 5 mg/kg dose.

| Structure (SMILES) | Diuretic effect |
| --- | --- |
| CN(C)c1nc(N)c(-c2nc(N)no2)nc1Cl | 3 |
